From ChEMBL document CHEMBL1128251, “Antimalarial activity of new dihydroartemisinin derivatives. 6. alpha-Alkylbenzylic ethers” (J Med Chem, 1995) come the findings set out here.

Values after ≈ are worked out from the molar mass of the structure shown.

Assay [1] has as its system Plasmodium falciparum. As to the kind of experiment: In vitro antimalarial activity against Plasmodium falciparum D6 (Sierra Leone I). In kind it is functional, organism-based. The procedure, abridged: (§1)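 Clones D-6 and W-2 tested in parallel. Compounds dissolved in DMSO, diluted 400-fold in RPMI 1640 with 25 mM Hepes, 32 mM NaHCO3 and 10% human plasma, then serially diluted 2-fold over 11 concentrations. Parasites preexposed 48 h at 37 °C under 5% O2/5% CO2/90% N2, then [3H]hypoxanthine added for 18 h; DNA harvested, uptake counted by scintillation. IC50 from logistic dose-response model; arithmetic mean of ≥3 runs.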

Assay [2] concerns Plasmodium falciparum. Put plainly: In vitro antimalarial activity against Plasmodium falciparum W2 Indochina. In kind it is functional, organism-based. The procedure, abridged: as §1

For `CCOC(=O)[C@H](O[C@H]1O[C@@H]2O[C@@]3(C)CC[C@H]4[C@H](C)CCC([C@H]1C)[C@@]24OO3)c1ccccc1` (some centres undefined), the figures for the IC50 in assay [1] and in assay [2] were 0.287 ng/mL (≈ 0.643 nM) and 0.0938 ng/mL (≈ 0.21 nM), respectively.
For `CO[C@H]1O[C@@H]2O[C@@]3(C)CC[C@H]4[C@H](C)CC[C@@H]([C@H]1C)[C@@]24OO3` [ARTEMETHER], the IC50 in assay [1] was determined as 0.869 ng/mL (≈ 2.91 nM); in assay [2] it was 0.301 ng/mL (≈ 1.01 nM).
Take `CCC[C@@H](Cc1ccccc1)O[C@H]1O[C@@H]2O[C@@]3(C)CC[C@H]4[C@H](C)CCC([C@H]1C)[C@@]24OO3` (some centres undefined): the IC50 in assay [1] came to 0.972 ng/mL (≈ 2.26 nM); in assay [2], 0.697 ng/mL (≈ 1.62 nM).
`CCOC(=O)[C@@H](O[C@H]1O[C@@H]2O[C@@]3(C)CC[C@H]4[C@H](C)CCC([C@H]1C)[C@@]24OO3)c1ccccc1` (some centres undefined): the IC50 is 0.509 ng/mL (≈ 1.14 nM) in assay [1] and 0.227 ng/mL (≈ 0.507 nM) in assay [2].
On the same counts, the results for `CCC[C@H](Cc1ccccc1)O[C@H]1O[C@@H]2O[C@@]3(C)CC[C@H]4[C@H](C)CCC([C@H]1C)[C@@]24OO3` (some centres undefined) are 3.05 ng/mL (≈ 7.08 nM) and 1.92 ng/mL (≈ 4.45 nM).
In the case of `COC(=O)c1ccc([C@@H](C)O[C@H]2O[C@@H]3O[C@@]4(C)CC[C@H]5[C@H](C)CCC([C@H]2C)[C@@]35OO4)cc1` (some centres undefined), the IC50 turned out to be 0.921 ng/mL (≈ 2.06 nM) in assay [1] and 0.337 ng/mL (≈ 0.754 nM) in assay [2].
On to `CCOC(=O)C[C@H](O[C@H]1O[C@@H]2O[C@@]3(C)CC[C@H]4[C@H](C)CCC([C@H]1C)[C@@]24OO3)c1ccccc1` (some centres undefined), for which the IC50 in assay [1] was found to be 0.459 ng/mL (≈ 0.997 nM); in assay [2], 0.144 ng/mL (≈ 0.312 nM).
For the compound `C[C@@H]1[C@H](OCc2ccc(C(=O)O)cc2)O[C@@H]2O[C@@]3(C)CC[C@@H]4[C@@H](C)CC[C@@H]1[C@]24OO3` [ARTELINIC ACID], the IC50 in assay [1] was 4.87 ng/mL (≈ 11.6 nM); in assay [2], 2.08 ng/mL (≈ 4.97 nM).
Consider `C[C@@H]1CCC2[C@@H](C)[C@@H](O[C@H](C)c3ccc(C(F)(F)F)cc3)O[C@@H]3O[C@@]4(C)CC[C@@H]1[C@@]23OO4` (some centres undefined), for which the IC50 in assay [1] stood at 1.46 ng/mL (≈ 3.19 nM); in assay [2], 1.15 ng/mL (≈ 2.51 nM).
On to `COC(=O)c1ccc([C@H](C)O[C@H]2O[C@@H]3O[C@@]4(C)CC[C@H]5[C@H](C)CCC([C@H]2C)[C@@]35OO4)cc1` (some centres undefined), for which the IC50 stood at 0.692 ng/mL (≈ 1.55 nM) in assay [1] and 0.335 ng/mL (≈ 0.751 nM) in assay [2].
Consider `CCOC(=O)C[C@@H](O[C@H]1O[C@@H]2O[C@@]3(C)CC[C@H]4[C@H](C)CCC([C@H]1C)[C@@]24OO3)c1ccccc1` (some centres undefined), for which the IC50 in assay [1] came out at 0.496 ng/mL (≈ 1.08 nM); in assay [2], 0.213 ng/mL (≈ 0.463 nM).
With `C[C@@H]1CC[C@H]2[C@@H](C)C(=O)O[C@@H]3O[C@@]4(C)CC[C@@H]1[C@]32OO4` [ARTEMISININ], the IC50 in assay [1] is 2.3 ng/mL (≈ 8.15 nM); in assay [2], 1.01 ng/mL (≈ 3.6 nM).
For `CCOC(=O)C[C@H](O[C@H]1O[C@@H]2O[C@@]3(C)CC[C@H]4[C@H](C)CCC([C@H]1C)[C@@]24OO3)c1ccc([N+](=O)[O-])cc1` (some centres undefined), the half-inhibitory concentration (IC50) in assay [1] came to 0.246 ng/mL (≈ 0.487 nM); in assay [2], 0.0487 ng/mL (≈ 0.0963 nM).
For `C[C@@H]1CCC2[C@@H](C)[C@@H](O[C@H](C)c3ccc(C(=O)O)cc3)O[C@@H]3O[C@@]4(C)CC[C@@H]1[C@@]23OO4` (some centres undefined), the IC50 in assay [1] amounted to 5.77 ng/mL (≈ 13.3 nM); in assay [2], 2.54 ng/mL (≈ 5.86 nM).
With `C[C@@H]1CCC2[C@@H](C)[C@@H](O[C@H](CC(=O)O)c3ccc([N+](=O)[O-])cc3)O[C@@H]3O[C@@]4(C)CC[C@@H]1[C@@]23OO4` (some centres undefined), the IC50 in assay [1] worked out at 2.87 ng/mL (≈ 6.01 nM); in assay [2], 1.35 ng/mL (≈ 2.82 nM).
On the same counts, the results for `C[C@H](O[C@H]1O[C@@H]2O[C@@]3(C)CC[C@H]4[C@H](C)CCC([C@H]1C)[C@@]24OO3)c1ccc(C(=O)O)cc1` (some centres undefined) are 2.94 ng/mL (≈ 6.79 nM) and 1.23 ng/mL (≈ 2.85 nM).
As to `CCOC(=O)C[C@@H](O[C@H]1O[C@@H]2O[C@@]3(C)CC[C@H]4[C@H](C)CCC([C@H]1C)[C@@]24OO3)c1ccc([N+](=O)[O-])cc1` (some centres undefined), the IC50 in assay [1] is 0.563 ng/mL (≈ 1.11 nM); in assay [2], 0.23 ng/mL (≈ 0.454 nM).
